Source: ChEMBL document CHEMBL1629705, “PSI-7851, a pronucleotide of beta-D-2'-deoxy-2'-fluoro-2'-C-methyluridine monophosphate, is a potent and pan-genotype inhibitor of hepatitis C virus replication” (Antimicrob Agents Chemother, 2010)
Values belong to the compound of their own block, whether it stands above or below them. Activity calls are given as the source filed them. No cut-off for these calls is given here.

Assays:
[1] = target: DNA polymerase beta (Homo sapiens, UniProt P06746); experiment: Inhibition of human DNA polymerase beta assessed as incorporation of [alpha-32P]dCTP up to 1mM preincubated for 30 mins by whatman DE81 paper binding assay
Method in brief: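 Human DNA polymerase β at 18 μg/ml final, in 50 mM Tris pH 7.5, 50 mM NaCl, 5 mM MgCl2, activated calf thymus DNA and 20 μM each dNTP with [α-32P]dCTP. Triphosphate up to 1 mM. 37°C, stopped at 30 min with EDTA. Products quantified by DE81 paper binding; IC50 by nonlinear fit.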

[2] = target: T1, DNA polymerase subunit gamma-1 (Homo sapiens, UniProt P54098); experiment: Inhibition of human DNA polymerase gamma assessed as incorporation of [alpha-32P]dCTP up to 1mM preincubated for 30 mins by whatman DE81 paper binding assay
T1 sequence (P54098 whole entry): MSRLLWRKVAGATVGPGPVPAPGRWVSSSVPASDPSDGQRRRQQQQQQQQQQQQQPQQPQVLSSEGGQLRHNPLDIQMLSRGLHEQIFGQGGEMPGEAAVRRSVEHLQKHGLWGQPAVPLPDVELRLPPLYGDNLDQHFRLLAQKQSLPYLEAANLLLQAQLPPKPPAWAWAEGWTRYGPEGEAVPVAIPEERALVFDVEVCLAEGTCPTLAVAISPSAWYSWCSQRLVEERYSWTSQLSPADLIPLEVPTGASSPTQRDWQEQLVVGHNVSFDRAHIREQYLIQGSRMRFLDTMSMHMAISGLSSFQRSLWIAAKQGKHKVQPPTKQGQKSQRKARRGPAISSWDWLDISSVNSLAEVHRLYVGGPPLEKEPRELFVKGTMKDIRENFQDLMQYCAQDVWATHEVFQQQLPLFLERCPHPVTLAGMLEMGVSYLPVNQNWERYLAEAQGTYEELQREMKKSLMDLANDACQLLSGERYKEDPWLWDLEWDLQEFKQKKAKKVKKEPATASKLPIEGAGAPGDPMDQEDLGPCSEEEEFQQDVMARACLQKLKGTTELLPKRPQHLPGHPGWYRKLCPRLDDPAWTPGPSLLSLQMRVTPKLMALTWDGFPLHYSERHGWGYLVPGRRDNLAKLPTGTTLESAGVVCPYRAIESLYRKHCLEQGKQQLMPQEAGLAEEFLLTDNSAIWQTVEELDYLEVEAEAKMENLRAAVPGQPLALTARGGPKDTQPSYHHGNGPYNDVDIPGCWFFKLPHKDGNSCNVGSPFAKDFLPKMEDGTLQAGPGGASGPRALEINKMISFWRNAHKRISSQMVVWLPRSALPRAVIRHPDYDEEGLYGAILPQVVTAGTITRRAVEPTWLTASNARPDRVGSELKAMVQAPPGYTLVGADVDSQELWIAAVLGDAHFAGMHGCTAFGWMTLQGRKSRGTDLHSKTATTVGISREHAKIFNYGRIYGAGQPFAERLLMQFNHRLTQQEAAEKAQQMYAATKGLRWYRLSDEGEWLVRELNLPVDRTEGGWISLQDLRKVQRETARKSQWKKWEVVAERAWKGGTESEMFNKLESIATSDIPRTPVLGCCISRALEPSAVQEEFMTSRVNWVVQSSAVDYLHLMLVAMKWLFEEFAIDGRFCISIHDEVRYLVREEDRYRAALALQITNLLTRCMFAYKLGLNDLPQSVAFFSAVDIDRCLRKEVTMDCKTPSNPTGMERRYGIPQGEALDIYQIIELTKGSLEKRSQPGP
Method in brief: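 Human DNA polymerase α (20 μg/ml) or γ (50 μg/ml) in 50 mM Tris pH 7.5, 50 mM NaCl, activated calf thymus DNA, 20 μM each dNTP, [α-32P]dCTP, 5 mM MgCl2. Nucleotide inhibitor up to 1 mM. 37°C, quenched with EDTA at 30 min. Product measured by DE81 paper binding; IC50 by nonlinear fit.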

[3] = system: Hepatitis C virus; experiment: Antiviral activity against Hepatitis C virus harboring wild-type NS5B infected in human HuH7 cells by luciferase-based replicon assay; assay type: functional, Hepacivirus hominis; conditions: Huh-7
[4] = system: Hepatitis C virus; experiment: Selectivity ratio of EC90 for Hepatitis C virus harboring NS5B polymerase S96T mutant gene to EC90 for HCV harboring wild type NS5B polymerase; assay type: functional, Hepacivirus hominis
[5] = system: Hepatitis C virus; experiment: Antiviral activity against Hepatitis C virus harboring NS5B polymerase S282T mutant gene infected in human HuH7 cells by luciferase-based replicon assay; assay type: functional, Hepacivirus hominis; conditions: Huh-7
[6] = system: Hepatitis C virus; experiment: Antiviral activity against Hepatitis C virus harboring wild-type NS5B infected in human lunet cells by luciferase-based replicon assay; assay type: functional, Hepacivirus hominis
Method in brief: (§1)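 ET-lunet cells with the ET genotype 1b replicon, wild-type or S96T/N142T (ET replicon with these mutations electroporated into Lunet cells, selected in 0.2 mg/ml G418). 3,000 cells/well, 4 days with serially diluted compound. Firefly luciferase luminescence read-out; EC90 from dose–response.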

[7] = system: Hepatitis C virus; experiment: Antiviral activity against Hepatitis C virus harboring NS5B polymerase S96T/N142T mutant gene infected in human […] cells by luciferase-based replicon assay; assay type: functional, Hepacivirus hominis; method in brief: as §1
[8] = system: Hepatitis C virus; experiment: Antiviral activity against Hepatitis C virus harboring NS5B polymerase S96T mutant gene infected in human lunet cells by luciferase-based replicon assay; assay type: functional, Hepacivirus hominis; method in brief: as §1
[9] = system: Hepatitis C virus; experiment: Selectivity ratio of EC90 for Hepatitis C virus harboring NS5B polymerase S282T mutant gene to EC90 for Hepatitis C virus harboring wild-type NS5B polymerase; assay type: functional, Hepacivirus hominis
Method in brief: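 Clone A genotype 1b (Con1) replicon cells, wild-type or S282T mutant (selected with 2′-C-methyladenosine). 1,500 cells/well, 4 days with serially diluted compound. HCV RNA by real-time RT-PCR; EC90 from dose–response.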

[10] = target: T2, DNA-directed RNA polymerase II subunit RPB1 (Homo sapiens, UniProt P24928); experiment: Inhibition of human RNA polymerase 2 assessed as synthesis of RNA products at 1 uM
Method in brief: (§2)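 In vitro transcription by HeLa nuclear extract from CMV immediate-early promoter DNA. Mix: 400 μM ATP, CTP and UTP, 16 μM GTP, [α-32P]GTP, 3 mM MgCl2, in 20 mM HEPES pH 7.9 buffer with KCl, EDTA, DTT and glycerol. Inhibitor up to 1 mM. 30°C for 60 min. RNA purified, run on 6% sequencing gel and quantified by phosphorimager.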

[11] = target: T2, DNA-directed RNA polymerase II subunit RPB1; experiment: Inhibition of human RNA polymerase 2; method in brief: as §2
[12] = target: T2, DNA-directed RNA polymerase II subunit RPB1; experiment: Inhibition of human RNA polymerase 2 assessed as synthesis of RNA products at 500 uM; method in brief: as §2
[13] = system: Hepatitis C virus; experiment: Antiviral activity against Hepatitis C virus; assay type: functional, organism-based, Hepacivirus hominis
[14] = system: Hepatitis C virus; experiment: Antiviral activity against Hepatitis C virus assessed as inhibition of viral rebound at 0.1 uM after 3 weeks in presence of G418; assay type: functional, organism-based; conditions: Hepacivirus hominis
Method in brief: (§3)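 ET-lunet replicon cells seeded at 1 × 10^5/well without G418, treated at 0.1, 1 or 2 μM (final DMSO 0.5%). Passaged 1:3–1:4 every 3–4 days for 3 weeks with fresh compound. Then compound withdrawn and cells grown 3 more weeks in 0.25 mg/ml G418. HCV RNA by RT-PCR (ΔΔCt vs rRNA and DMSO controls, log change). Colonies fixed in formaldehyde and stained with crystal violet at 6 weeks.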

[15] = system: Hepatitis C virus; experiment: Antiviral activity against Hepatitis C virus assessed as inhibition of viral rebound at 1 uM after 3 weeks in presence of G418; assay type: functional, organism-based; conditions: Hepacivirus hominis
Method in brief: (§4)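 ET-lunet replicon cells, 1 × 10^5/well, no G418, with compound at 0.1, 1 or 2 μM (final DMSO 0.5%). Passaged 1:3 or 1:4 every 3–4 days for 3 weeks with fresh compound, then 3 more weeks with 0.25 mg/ml G418 and no inhibitor. HCV RNA by RT-PCR normalized to rRNA (ΔΔCt vs DMSO) at each passage. Crystal violet colony staining at 6 weeks.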

[16] = system: Hepatitis C virus; experiment: Antiviral activity against Hepatitis C virus assessed as clearance of HCV from replicon cells at 2 uM; assay type: functional, organism-based; conditions: Hepacivirus hominis; method in brief: as §4
[17] = system: Hepatitis C virus; experiment: Antiviral activity against Hepatitis C virus assessed as clearance of HCV from replicon cells at 1 uM; assay type: functional, organism-based; conditions: Hepacivirus hominis; method in brief: as §4
[18] = system: Hepatitis C virus; experiment: Antiviral activity against Hepatitis C virus assessed as inhibition of viral rebound at 2 uM after 3 weeks in presence of G418; assay type: functional, organism-based; conditions: Hepacivirus hominis; method in brief: as §4
[19] = system: Hepatitis C virus; experiment: Antiviral activity against Hepatitis C virus assessed as log reduction in viral RNA at 0.1 uM after 3 weeks; assay type: functional, Hepacivirus hominis; method in brief: as §3
[20] = system: Hepatitis C virus; experiment: Antiviral activity against Hepatitis C virus Con1 infected in human lunet cells assessed as inhibition of viral RNA replication after 4 days by luciferase reporter gene assay; assay type: functional, organism-based, Hepacivirus hominis; conditions: 96 h
Method in brief: (§5)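 Genotype 1b Con1 subgenomic replicon cells (ET-lunet, 3,000 cells/well, firefly luciferase ET replicon; clone A, 1,500 cells/well) incubated 4 days with serially diluted compound. Replication read by luciferase luminescence and/or real-time RT-PCR.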

[21] = system: Hepatitis C virus; experiment: Antiviral activity against Hepatitis C virus isolate Con1 infected in human HuH-7 cells assessed as inhibition of viral RNA replication after 4 days by luciferase reporter gene assay; assay type: functional, Hepacivirus hominis; conditions: Con1, Huh-7, 96 h; method in brief: as §5

SMILES: C[C@@]1(CO)[C@H](O)CC[C@@]2(C)[C@H]1CC[C@H]1C[C@@H]3C[C@@]12CC[C@]3(O)CO [APHIDICOLIN]
- IC50 [1]: > 100 µM
- IC50 [2]: > 100 µM

SMILES: [N-]=[N+]=N[C@]1(CO)O[C@@H](n2ccc(N)nc2=O)[C@H](O)[C@@H]1O [4'-AZIDOCYTIDINE]
- EC90 [3]: 18.6 µM
- Selectivity ratio [4]: 4.7
- EC90 [5]: 24.9 µM
- EC90 [6]: 17 µM
- EC90 [7]: 80.1 µM
- EC90 [8]: 80.1 µM
- Selectivity ratio [9]: 1.3

- inhibition [10]: Active
- IC50 [11]: > 500 µM
- inhibition [12]: 67%
SMILES: Nc1ccn([C@@H]2O[C@H](COP(=O)(O)OP(=O)(O)OP(=O)(O)O)C[C@H]2O)c(=O)n1

- EC50 [13]: 0.11 µM
SMILES: CC(C)CCn1c(=O)c(C2=NS(=O)(=O)c3cc(N(C)S(C)(=O)=O)ccc3N2)c(O)c2cccn21
- Activity [14]: inactive
- Activity [15]: inactive
- Activity [16]: inactive
- Activity [17]: inactive
- Activity [18]: Active
- FC [19]: 0.69

- EC50 [20]: 0.075 µM
- EC90 [20]: 0.52 µM
- EC90 [21]: 0.45 µM
SMILES: C[C@@]1(F)[C@H](O)[C@@H](CO)O[C@H]1n1ccc(N)nc1=O
